Laboratory results taken from ChEMBL document CHEMBL4334444, “Studies of Jatrogossone A as a Reactive Oxygen Species Inducer in Cancer Cellular Models” (J Nat Prod, 2019).
Blank lines part the entries; values can stand above or below the molecule they belong to. Active and inactive are the calls of the source. The calls are words filed in the database; no cut-off is given here.

Legend:
B-ALL [1] = test: Antiproliferative activity against mouse B-ALL cells harboring Bax/Bak double knockout mutant assessed as reduction in cell viability at 0.1 to 250 uM by CellTiter-Glo assay; format: functional, cell-based
In short: (§1)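 CellTiter-Glo luminescent viability readout. Cells kept at 37 °C under 5% CO2. HMEC primary cells grown in basal medium with growth kit; leukemia lines and murine BCR-ABL (WT, Bax/Bak DKO) cultured per earlier description. Positive controls: staurosporine 25 μM, gambogic acid 10 μM, a toxic quinoline. At least two biological replicates in technical triplicate; luminescence normalized to untreated controls; EC50 computed.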

KOPN-8 [2] = test: Antiproliferative activity against human KOPN8 cells assessed as reduction in cell viability at 0.1 to 250 uM by CellTiter-Glo assay; format: functional, cell-based; in short: as §1
MDA-MB-231 [3] = test: Antiproliferative activity against human MDA-MB-231 cells assessed as reduction in cell viability at 0.1 to 250 uM after 48 hrs by propidium iodide staining based fluorescence assay; format: functional
In short: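 MDA-MB-231 and SUM149 seeded at 6 × 10^4 to 2 × 10^5 cells/well, cultured 24 h, then exposed for 48 h. Cells fixed in cold methanol, stained with 0.4% propidium iodide, fluorescence imaged. Viability expressed as percent surviving cells relative to vehicle wells.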

HMEC [4] = test: Cytotoxicity against human HMEC cells assessed as reduction in cell viability at 0.1 to 250 uM by CellTiter-Glo assay; format: cell-based; in short: as §1
KOPN-8 [5] = test: Induction of mitochondrial membrane potential loss in human KOPN8 cells at 4 uM after 24 hrs by TMRM staining based flow cytometric analysis; format: functional, cell-based
In short: (§2)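 TMRM flow cytometry. KOPN-8 (4 × 10^4 or 5 × 10^5 per well) or MCF-7 (2 × 10^4 or 2 × 10^5 per well) were seeded 24 h, then treated 24–48 h. FCCP 10 μM was added 10 min before staining as positive control. Cells were stained with TMRM 100 nM for 0.5 h, then PBS-washed, resuspended in PBS with 1% FBS and analysed by flow cytometry; DAPI flagged compromised cells.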

MCF7 [6] = test: Induction of mitochondrial membrane potential loss in human MCF7 cells at 4 uM after 24 to 48 hrs by TMRM staining based flow cytometric analysis; format: functional, cell-based; in short: as §2
MCF7 [7] = test: Induction of cell death in human MCF7 cells at 10 uM after 24 hrs; format: functional, cell-based
[8] = Half life in human plasma; format: ADME, cell-free
UoC-B1 = test: Antiproliferative activity against human UOCB1 cells assessed as reduction in cell viability at 1 to 10 uM by CellTiter-Glo assay; format: functional, cell-based; in short: as §1
KOPN-8 [9] = test: Cell cycle arrest in human KOPN8 cells assessed as decrease in accumulation at G1/G0 phase at 10 uM incubated for 24 hrs by propidium iodide staining based flow cytometric analysis relative to control; format: functional; details: KOPN-8, 24 h
In short: (§3)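 KOPN-8 plated at 1.00 × 10^6 cells/plate, held 12 h at 37 °C, treated 24 h at 10 μM; DMSO vehicle and 2 μM staurosporine as controls. Cells fixed in cold methanol, RNase-treated, stained with PI (50 μg/mL); cell-cycle distribution by flow cytometry.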

KOPN-8 [10] = test: Cell cycle arrest in human KOPN8 cells assessed as decrease in accumulation at S phase at 10 uM incubated for 24 hrs by propidium iodide staining based flow cytometric analysis relative to control; format: functional; details: KOPN-8, 24 h; in short: as §3
KOPN-8 [11] = test: Induction of apoptosis in human KOPN8 cells assessed as increase in late apoptotic cells at 10 uM after 24 hrs by Annexin V-FITC and propidium iodide staining based flow cytometry relative to control; format: functional
In short: (§4)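 KOPN-8 cells were plated at 1.00 × 10^6 per plate and held 12 h at 37 °C, then treated 24 h; positive control 2 μM staurosporine, vehicle DMSO. Cells were stained with Annexin V-FITC and PI and analysed by flow cytometry (FACSCalibur). Profiles are representative of three independent biological replicates.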

KOPN-8 [12] = test: Induction of apoptosis in human KOPN8 cells assessed as decrease in viable cells at 10 uM after 24 hrs by Annexin V-FITC and propidium iodide staining based flow cytometry; format: functional, cell-based; in short: as §4
KOPN-8 [13] = test: Decrease in cell viability in human KOPN8 cells incubated for 24 hrs by GF-AFC reagent based ApoTox-Glo triplex assay; format: functional
In short: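 ApoTox-Glo Triplex: cells held 12 h at 37 °C, then treated 24 h (100−0.15 μM). Viability/cytotoxicity reagent added, shaken, 30 min at 37 °C; viability read as GF-AFC fluorescence at 400Ex/505Em. Caspase-Glo 3/7 then added, 0.5 h at room temperature, luminescence read. Mean ± SEM of three independent experiments.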

B-ALL [14] = test: Cytotoxicity against BCR-ABL positive p185-positive mouse B-ALL cells expressing human BCL-W assessed as inhibition of cell viability after 24 hrs by AnnexinV-FITC/propidium iodide staining based flow cytometric analysis; format: functional
KOPN-8 [15] = test: Induction of mitochondrial membrane potential loss in human KOPN8 cells at 30 uM after 24 to 48 hrs by TMRM staining based flow cytometric analysis; format: functional, cell-based; in short: as §2
HMEC [16] = test: Induction of ROS generation in human HMEC cells at 30 uM incubated for 1 hr by CellROX green reagent based fluorescence assay; format: cell-based
In short: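 CellROX green ROS assay: cells exposed 1 h at 37 °C (30 μM) with DMSO 0.5% (v/v) negative control, menadione 10 μM positive control, ± NAC (100 μM per figure legend). CellROX green added at 5 μM final, 30 min more; washed, fixed in 4% paraformaldehyde 15 min, fluorescence read at 485 ex/535 em. Mean and SD of at least three experiments; two-way ANOVA.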

MDA-MB-231 [17] = test: Induction of ROS colocalization in mitochondria of human MDA-MB-231 cells at 30 uM incubated for 1 hr in presence of NAC by CellROX green reagent/mitotracker deep red staining based confocal microscopic method; format: functional, cell-based
In short: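 MDA-MB-231 plated at 4 × 10^4/well in phenol-red-free medium, 12 h at 37 °C; for rescue, NAC 100 μM pretreatment 0.5 h. Compound 30 μM or DMSO for 1 h, then CellROX green 5 μM final, MitoTracker Deep Red 250 nM, Hoechst 33342 500 nM (0.5 h before imaging). Washed twice, live spinning-disk confocal at 63×; two independent experiments.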

[18] = Stability in CH3CN assessed as micheal adduct formation by measuring intact compound incubated for 16 hrs in presence of glutathione by LC-MS analysis; format: physicochemical
[19] = Stability in CH3CN assessed as micheal adduct formation by measuring intact compound incubated for 16 hrs in presence of glutathione by NMR analysis; format: physicochemical
U2OS = test: Ratio of concentration required for induction of apoptosis in human U2OS cells to concentration required for induction of mito-phagy in human U2OS cells transfected with mKeima-Red-Mito-7; format: functional
KOPN-8 [20] = test: Induction of apoptosis in human KOPN8 cells assessed as early apoptotic cells at 10 uM after 24 hrs by Annexin V-FITC and propidium iodide staining based flow cytometry; format: functional, cell-based; in short: as §4
MCF7 [21] = test: Induction of mitochondrial membrane potential loss in human MCF7 cells at 30 uM after 24 to 48 hrs by TMRM staining based flow cytometric analysis; format: functional, cell-based; in short: as §2

Structure (SMILES): CC1=C2CC(C)(C)/C=C/C(=O)/C(C)=C\C3=C[C@H](C)C[C@]3(O2)C1=O [JATROPHONE]
inhibition (B-ALL [1]): Active
inhibition (KOPN-8 [2]): Active
inhibition (MDA-MB-231 [3]): Active
Activity (HMEC [4]): Toxic
Activity (KOPN-8 [5]): Active
Activity (MCF7 [6]): inactive
Activity (MCF7 [7]): Active

half-life [8]: 19.5 h
Stability [18]: Stable
Stability [19]: Stable
Structure (SMILES): CC(=O)O[C@H]1/C2=C/[C@@H](C)C(=O)C[C@H]3[C@@H](/C=C(\C)C(=O)[C@H]2C[C@H]1C)C3(C)C
inhibition (UoC-B1): Active
inhibition at 10 µM (KOPN-8 [9]): 5%
inhibition at 10 µM (KOPN-8 [10]): 5%
Activity (KOPN-8 [11]): 15%
Activity (KOPN-8 [12]): Active
inhibition (KOPN-8 [13]): Dose-dependent effect
IC50 (B-ALL [14]): 14.4 µM
Activity (KOPN-8 [15]): Active
Activity (HMEC [16]): Toxic
Activity (MDA-MB-231 [17]): inactive
Ratio (U2OS): 5
Activity (KOPN-8 [20]): inactive
Activity (MCF7 [21]): inactive
